esBAF inh: inhibitors of esBAF chromatin remodeling in mouse ES cells | actives 2% (n = 350,000) | reporter increase, % at 12.5 µM | AID 602393 | Bmi1-luciferase knock-in reporter, 24 h; 100% = twice the neutral-well signal; in the data active means activation above about 40%; inconclusive means no clear call, values can overlap the other calls;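 further: 0% = median of the plate's neutral control wells and 100% = double that signal; a rise in the Bmi1 reporter signal indicates esBAF inhibition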
Wnt act: activators of Wnt/beta-catenin signaling. Wnt/beta-catenin reporter cell assay, activator, plate reader. activation, % at 9.35 µM. actives 1.2% (n = 300,000); in the data active means activation above about 30%, passing the limit was not always enough; inconclusive means no clear call, values can overlap the other calls;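 further: 0% = neutral control wells and 100% = positive control wells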
MITF TRPM1 HTS: MITF TRPM1 promoter activation in melanoma cells. SK-MEL-5 TRPM1-promoter luciferase, 24 h; % of positive control, neutral wells = 0. activation, % at 12.5 µM. actives 0.75% (n = 300,000). AID 588334;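 active means mean activation of at least 80% with every replicate also reaching 80%; inconclusive means mean reaches 80% but some replicate falls short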;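 further: 0% = neutral control wells and 100% = parthenolide positive control wells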
Env fusion inh: inhibitors of HIV Env-mediated cell fusion. HeLa-JRFL Env/CEM21 cell fusion, luciferase. inhibition, % at 12.3 µM. actives 1.1% (n = 360,000). AID 651610;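 active means mean replicate inhibition score of at least 50 and every replicate individually at or above 50; inconclusive means only one of the two criteria met; inactive means mean below 50 and not all replicates reaching 50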;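 further: 0% = plate neutral controls and 100% = maraviroc near 300 nM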
Cneo AK release: causes C. neoformans cell lysis; actives 0.2% (n = 360,000); AID 651654; lysis activity, % at 15 µM; adenylate kinase release luminescence, 4 h; normalised: neutral wells 0, clomiphene wells 100;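 active means mean lysis activity across replicates of at least 80%, whatever share of replicates individually reach that level; inactive means mean lysis activity below 80%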
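Schedule: static 4 h at 37 °C with compound, 1 h detection; system: C. neoformans cells; benchmarks: Clomiphene as positive control; buffer or medium: fresh YPD medium; measure: luminescence rise reflecting yeast cell lysis; measured by: luminescent adenylate kinase detection reagent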
ERAP1 HTS inh: ERAP1 (human) enzyme inhibition. recombinant ERAP1, Leu-AMC fluorescence, 60 min. inhibition, % at 10.7 µM. actives 0.15% (n = 340,000). AID 652197;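 active means mean replicate inhibition of at least 30%, or all replicates individually reaching that 30% level; inactive means mean below 30% and not every replicate reaching it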;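 further: 0% = neutral control wells and 100% = L-leucinethiol positive control wells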
Target sequence (Q9NZ08 whole entry, looked up): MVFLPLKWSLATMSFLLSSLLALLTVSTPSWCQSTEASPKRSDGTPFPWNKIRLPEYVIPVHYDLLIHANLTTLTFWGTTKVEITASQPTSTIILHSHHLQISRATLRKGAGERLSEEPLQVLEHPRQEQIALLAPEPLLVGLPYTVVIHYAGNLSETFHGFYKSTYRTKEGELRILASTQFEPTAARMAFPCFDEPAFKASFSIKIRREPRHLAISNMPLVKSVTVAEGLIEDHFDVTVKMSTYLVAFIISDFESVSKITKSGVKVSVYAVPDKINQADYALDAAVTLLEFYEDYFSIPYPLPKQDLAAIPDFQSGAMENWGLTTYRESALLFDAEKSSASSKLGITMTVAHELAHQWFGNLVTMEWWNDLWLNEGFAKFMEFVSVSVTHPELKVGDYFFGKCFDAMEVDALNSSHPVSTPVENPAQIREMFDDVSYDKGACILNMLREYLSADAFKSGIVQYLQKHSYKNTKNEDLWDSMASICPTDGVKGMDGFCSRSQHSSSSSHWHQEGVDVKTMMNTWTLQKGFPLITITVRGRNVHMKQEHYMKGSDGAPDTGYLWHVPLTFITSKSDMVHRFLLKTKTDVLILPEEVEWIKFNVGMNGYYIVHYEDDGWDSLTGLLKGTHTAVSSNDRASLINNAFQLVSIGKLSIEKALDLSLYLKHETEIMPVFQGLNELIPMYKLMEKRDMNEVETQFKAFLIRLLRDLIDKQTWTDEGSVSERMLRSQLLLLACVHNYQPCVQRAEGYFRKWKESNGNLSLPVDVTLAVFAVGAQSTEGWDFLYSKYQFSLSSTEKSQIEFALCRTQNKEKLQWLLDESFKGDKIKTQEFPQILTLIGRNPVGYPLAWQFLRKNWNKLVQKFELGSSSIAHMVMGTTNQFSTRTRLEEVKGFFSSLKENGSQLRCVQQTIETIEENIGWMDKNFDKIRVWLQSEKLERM
* marks the source's active call; other numbers are inactive results; ? = inconclusive; . = not tested or not shown. An excerpt weighted towards active compounds, which were near 3.5% of everything screened.

SMILES	esBAF inh	Wnt act	MITF TRPM1 HTS	Env fusion inh	Cneo AK release	ERAP1 HTS inh
CNC(=O)OCCc1nccn1C	.	-1.6	-2.2	-3.7	-1.1	.
COC(=O)[C@H]1[C@H](CO)[C@H]2Cn3c(ccc(-c4ccccc4)c3=O)[C@@H]1N2S(=O)(=O)c1ccccc1C	1.5	.	.	.	4.3	5.9
CCOc1cc(CNCCc2c[nH]c3ccccc23)cc(Cl)c1OC	.	-2.1	-2.5	68.0*	.	2.3
Cc1ccc(-n2c(=S)[nH]c3ccccc3c2=O)cc1F	61.4*	12.8	.	-41.1	-1.6	4.1
C=C(CC1CC(O)[C@]2(C)OC3CC4OC5C[C@]6(C)O[C@]7(C)CCC8OC9C[C@]%10(C)OC%11C(C)=CC(=O)OC%11CC%10OC9C[C@@H](C)C8OC7CC6O[C@]5(C)C/C=C\C4OC3CC2O1)C(=O)O (stereo partly drawn)	5.6	0.2	-3.4	11.0	-1.3	51.4*
CCCC/C(C)=C/[C@@H](NP(=O)(c1ccccc1)c1ccccc1)c1ccccc1	-84.0	-0.6	-0.1	84.1*	-1.4	-2.5
CC1CCC(C(C)C)C(OC(=O)Cn2c(COc3ccccc3)[n+](C)c3ccccc32)C1 (stereo not drawn)	-31.4	-1.4	-95.8	77.9*	-6.8	9.5
c1ccc(Nc2ccc(Nc3ccccc3)cc2)cc1	39.4	29.9	86.3*	.	-2.0	-6.4
O=c1[nH]c2ccccc2n1C1CCN(C(CCc2ccccc2)c2nnnn2Cc2ccccc2)CC1 (stereo not drawn)	-9.0	-3.1	.	66.3*	-0.4	0.9
CC[C@H](C)[C@@H]1NC(=O)CNC(=O)c2csc(n2)[C@H](C(C)(C)O)OC(=O)C(C)(C)[C@H](CCCC(C)(Cl)Cl)OC(=O)c2csc1n2	-32.0	-3.5	.	.	278.8*	0.4
CNC(=O)OCc1n(C)cc[n+]1C	.	-1.1	0.2	-13.9	.	83.7*
CC1=CC2OC3CC4OC(=O)C=CC=CC(C(C)O)OCC(O)C5(C)OC5C(=O)OCC2(CC1O)C4(C)C31CO1 (stereo not drawn)	.	-9.5	.	72.7*	.	0.0
CC1=CC(C)CC(C)OC(=O)CC(c2ccc(O)cc2)NC(=O)C(Cc2c(Br)[nH]c3ccccc23)N(C)C(=O)C(C)NC(=O)C(C)C1 (stereo not drawn)	.	-10.6	.	81.3*	.	-0.3
CC=Cc1ccc2n(c1=O)C[C@H]1[C@H](CO)[C@@H](C(=O)OC)[C@@H]2N1CC1CCOCC1 (mixture of isomers)	0.9	.	.	?	-1.3	1.5
Cc1cccc(C)c1-n1nnnc1C(c1cccc2ccccc12)N1CCC(n2c(=O)[nH]c3ccccc32)CC1 (stereo not drawn)	-4.8	-3.3	.	74.3*	0.0	.
N#Cc1cccc(-c2ccc([C@H]3[C@H]4CN(C(=O)Cc5ccccc5)CCCCN4[C@H]3CO)cc2)c1	.	.	.	.	0.1	-1.8
O=[N+]([O-])c1ccc(Nc2ccccc2)cc1	3.7	1.3	16.5	-113.7	.	4.8
O=C(Cc1ccccn1)N1CCCCN2[C@H](CO)[C@@H](c3ccc(C#Cc4ccccc4)cc3)[C@@H]2C1	.	.	.	.	2.0	0.8
CN(C)CCCN=Cc1c(O)n(CCc2ccccc2)c(=O)[nH]c1=O	1.8	.	.	-51.6	1.0	.
CN(C)CCCN=Cc1c(O)n(CCc2ccc(F)cc2)c(=O)[nH]c1=O	-1.1	38.5*	.	-77.7	1.1	.
O=c1c2ccccc2[nH]c(=S)n1-c1ccc2c(c1)OCCO2	.	37.5*	.	-42.2	.	0.1
O=C(Cc1ccc(Cl)c(Cl)c1)NCC1(N2CCOCC2)CCCCC1	.	44.9*	4.2	11.4	.	0.9
CC1=CC2OC3CC4OC(=O)C=CC=CC(=O)OCCC(C)C(O)C(=O)OCC2(CC1)C4(C)C31CO1 (stereo not drawn)	.	-26.1	.	?	.	-1.7
COc1ccc(CNCCc2c[nH]c3ccccc23)c(OC)c1OC	-2.8	0.6	.	?	1.7	0.4
Cc1ccccc1-[n+]1c(-c2ccccc2)cc(-c2ccccc2)cc1-c1ccccc1	-71.9	-15.7	-87.1	67.8*	-3.5	-3.9
SMILES	esBAF inh	Wnt act	MITF TRPM1 HTS	Env fusion inh	Cneo AK release	ERAP1 HTS inh
CCCCn1c(C)c(C(=O)O)c2cc(OC)ccc21	-6.3	-0.8	-10.4	.	3.0	-5.2
O=c1c2ccccc2[nH]c(=S)n1-c1cccc(C(F)(F)F)c1	8.9	-4.2	.	14.6	-0.6	2.4
CC1CCOC(=O)C=CC=CC(=O)OC2CC3OC4C5OC5(C)C(O)CC4(COC(=O)C1O)C2(C)C31CO1 (stereo not drawn)	.	-25.6	.	59.0*	.	-2.0
O=C(Cc1cccnc1)N1CCCCN2[C@H](CO)[C@@H](c3ccc(/C=C/c4ccccc4)cc3)[C@@H]2C1	.	.	.	.	-0.4	-0.7
Cc1cccc(C)c1-n1nnnc1C(c1cccs1)N1CCC(n2c(=O)[nH]c3ccccc32)CC1 (stereo not drawn)	-5.5	-2.7	.	25.4	1.5	0.2
CCc1ccc(N2C(=O)NC(=O)/C(=C\c3cccn3CCOc3ccc(C(C)C)cc3)C2=O)cc1	.	34.1*	13.1	-200.5	-1.6	.
COc1ccc(C(CNC(=O)Cc2ccc(Cl)c(Cl)c2)N2CCCCC2)cc1 (stereo not drawn)	-5.1	1.7	15.2	5.1	-0.8	-4.1
CC(O)C1C=CC=CC(=O)OC2CC3OC4C5OC5(C)C(O)CC4(COC(=O)C(O)C(C)CCO1)C2(C)C31CO1 (stereo not drawn)	.	-3.0	-79.0	69.7*	.	-0.6
C/C=C/c1ccc(C2[C@@H]3CN(C(=O)C4CC4)C[C@H]2N3)cc1 (stereo partly drawn)	.	.	.	.	.	-4.2
O=C(Cc1cccnc1)N1CCCCN2[C@@H](CO)[C@@H](c3ccc(C#CC4CC4)cc3)[C@@H]2C1	.	.	.	.	-2.3	0.0
CC(=O)Nc1ccc(C=C2C(=O)NC(=O)NC2=O)cc1	.	-21.7	0.1	63.2*	.	1.7
COC(=O)[C@H]1[C@H](CO)[C@H]2Cn3c(ccc(C4=CCCCC4)c3=O)[C@@H]1N2CC1CCCCC1	.	.	.	.	.	4.2
COC(=O)[C@@H]1[C@@H](CO)[C@@H]2Cn3c(ccc(-c4ccccc4F)c3=O)[C@H]1N2Cc1ccncc1	3.7	.	.	.	-3.3	0.8
O=C(Cc1ccccn1)N1CCCCN2[C@H](CO)[C@@H](c3ccc(-c4ccc(F)cc4)cc3)[C@H]2C1	.	.	.	.	2.7	3.3
O=C(Cc1ccncc1)N1CCCCN2[C@@H](CO)[C@@H](c3ccc(C#Cc4ccccc4F)cc3)[C@@H]2C1	8.0	.	.	.	5.2	.
O=C(Cc1ccncc1)N1CCCCN2[C@H](C1)[C@H](c1ccc(C#CC3(O)CCCC3)cc1)[C@@H]2CO	.	.	.	.	-3.6	2.7
O=C(Cc1ccncc1)N1CCCCN2[C@H](CO)[C@H](c3ccc(C#Cc4ccccc4F)cc3)[C@H]2C1	-0.1	.	.	.	7.3	-1.4
CCn1c(C)c(C(=O)Nc2ccc(OC)cc2)c2cc(OC)ccc21	50.9*	15.7	49.3	-4.0	-0.6	-3.4

High-throughput results from PubChem BioAssay.
